Assay results: ChEMBL document CHEMBL1671747, “Efficacy and safety of intravenous peramivir for treatment of seasonal influenza virus infection” (Antimicrob Agents Chemother, 2010)

What was measured:
Settings in all cases: in vivo
[1] = system: Plasma; experiment: Plasma concentration in human at 600 mg, iv after 36 to 48 hrs; assay type: ADME, organism-based
Procedure, shortened: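 Subjects received a single IV infusion of 300 or 600 mg (mean 5.0 or 10.0 mg/kg; median infusion 0.63 h). Plasma was sampled just before the infusion ended, and on days 2 and 3. Samples were deproteinized and run on C18 LC/MS-MS. Values are medians at end of infusion, 18–24 h and 36–48 h after infusion.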

[2] = system: Homo sapiens; experiment: Toxicity in human patient infected with Influenza virus assessed as increase in monocyte at 300 mg, iv; assay type: organism-based
Procedure, shortened: (§1)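 Adults with seasonal influenza received one intravenous infusion of peramivir (300 or 600 mg) or matching placebo; the median infusion lasted 0.63 h. Blood for haematology, including the white-cell differential, was taken at baseline and on days 3 and 14. Tests were run by blinded technicians. Adverse-event incidence in the 298-subject safety population was compared with placebo by Fisher's exact test.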

[3] = system: Homo sapiens; experiment: Toxicity in human patient infected with Influenza virus assessed as increase in blood glucose at 300 mg, iv; assay type: organism-based
Procedure, shortened: (§2)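 One IV dose of 300 or 600 mg or placebo was given to adults with influenza. Blood (hematology, biochemistry) and urine (including NAG, β2- and α1-microglobulin, protein) were sampled at baseline, day 3 and day 14 by blinded technicians. Adverse-event incidence versus placebo was compared by Fisher's exact test.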

[4] = system: Homo sapiens; experiment: Toxicity in human patient infected with Influenza virus assessed as diarrhea at 300 mg, iv; assay type: organism-based
Procedure, shortened: (§3)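 Adverse events were recorded after one IV dose of 300 or 600 mg or placebo in adults with influenza. Incidence in each peramivir group was compared with placebo by Fisher's exact test.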

[5] = system: Homo sapiens; experiment: Toxicity in human patient infected with Influenza virus assessed as increase in lymphocyte at 300 mg, iv; assay type: organism-based; procedure, shortened: as §2
[6] = system: Homo sapiens; experiment: Toxicity in human patient infected with Influenza virus assessed as proteinuria at 300 mg, iv; assay type: organism-based
Procedure, shortened: (§4)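 Subjects received a single intravenous peramivir dose (300 or 600 mg) or placebo, infused over a median of 0.63 h. Urinalysis covered protein, albumin and sediment, among other analytes. Urine was collected at baseline and on days 3 and 14 and tested by blinded technicians. Incidence in the safety population (n = 298 treated) was compared with placebo by Fisher's exact test.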

[7] = system: Homo sapiens; experiment: Toxicity in human patient infected with Influenza virus assessed as white blood cells-positive urine at 300 mg, iv; assay type: organism-based; procedure, shortened: as §4
[8] = system: Homo sapiens; experiment: Toxicity in human patient infected with Influenza virus assessed as beta2 microglobulin in urine at 300 mg, iv; assay type: organism-based; procedure, shortened: as §2
[9] = system: Homo sapiens; experiment: Toxicity in human patient infected with Influenza virus assessed as decrease in white blood cell count at 300 mg, iv; assay type: organism-based; procedure, shortened: as §2
[10] = system: Homo sapiens; experiment: Toxicity in human patient infected with Influenza virus assessed as increase in blood bilirubin at 300 mg, iv; assay type: organism-based; procedure, shortened: as §2
[11] = system: Homo sapiens; experiment: Toxicity in human patient infected with Influenza virus assessed as increase in alanine aminotransferase at 300 mg, iv; assay type: organism-based; procedure, shortened: as §2
[12] = system: Homo sapiens; experiment: Toxicity in human patient infected with Influenza virus assessed as increase in aspartate aminotransferase at 300 mg, iv; assay type: organism-based; procedure, shortened: as §2
[13] = system: Homo sapiens; experiment: Toxicity in human patient infected with Influenza virus assessed as increase in alpha1 Microglobulin at 300 mg, iv; assay type: organism-based; procedure, shortened: as §2
[14] = system: Homo sapiens; experiment: Toxicity in human patient infected with Influenza virus assessed as nausea at 300 mg, iv; assay type: organism-based
Procedure, shortened: (§5)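 In this randomized trial, subjects received a single intravenous infusion of peramivir (300 mg or 600 mg) or matching placebo; the median infusion lasted 0.63 h. Subjects were followed at visits on days 1, 2 (optional), 3, 5, 9 and 14. Adverse-event incidences across the 298 treated subjects were compared with placebo using Fisher's exact test.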

[15] = system: Homo sapiens; experiment: Toxicity in human patient infected with Influenza virus assessed as increase in blood lactate dehydrogenase at 300 mg, iv; assay type: organism-based; procedure, shortened: as §2
[16] = system: Homo sapiens; experiment: Toxicity in human patient infected with Influenza virus assessed as beta-N-Acetyl-D-glucosaminidase at 300 mg, iv; assay type: organism-based; procedure, shortened: as §2
[17] = system: Homo sapiens; experiment: Toxicity in human patient infected with Influenza virus assessed as urine containing albumine at 300 mg, iv; assay type: organism-based; procedure, shortened: as §4
[18] = system: Homo sapiens; experiment: Toxicity in human patient infected with Influenza virus assessed as decrease in total Protein at 300 mg, iv; assay type: organism-based; procedure, shortened: as §2
[19] = system: Homo sapiens; experiment: Toxicity in human patient infected with Influenza virus assessed as lymphocyte morphology abnormal at 300 mg, iv; assay type: organism-based; procedure, shortened: as §1
[20] = system: Homo sapiens; experiment: Toxicity in human patient infected with Influenza virus assessed as nasopharyngitis at 300 mg, iv; assay type: organism-based; procedure, shortened: as §5
[21] = system: Homo sapiens; experiment: Toxicity in human patient infected with Influenza virus assessed as increase in blood phosphate at 300 mg, iv; assay type: organism-based; procedure, shortened: as §2
[22] = system: Homo sapiens; experiment: Toxicity in human patient infected with Influenza virus assessed as monocyte at 600 mg, iv; assay type: organism-based; procedure, shortened: as §1
[23] = system: Homo sapiens; experiment: Toxicity in human patient infected with Influenza virus assessed as increase in blood glucose at 600 mg, iv; assay type: organism-based; procedure, shortened: as §2
[24] = system: Homo sapiens; experiment: Toxicity in human patient infected with Influenza virus assessed as diarrhea at 600 mg, iv; assay type: organism-based; procedure, shortened: as §3
[25] = system: Homo sapiens; experiment: Toxicity in human patient infected with Influenza virus assessed as increase in lymphocyte at 600 mg, iv; assay type: organism-based; procedure, shortened: as §2
[26] = system: Homo sapiens; experiment: Toxicity in human patient infected with Influenza virus assessed as proteinuria at 600 mg, iv; assay type: organism-based; procedure, shortened: as §4
[27] = system: Homo sapiens; experiment: Toxicity in human patient infected with Influenza virus assessed as white blood cells-positive urine at 600 mg, iv; assay type: organism-based; procedure, shortened: as §4
[28] = system: Homo sapiens; experiment: Toxicity in human patient infected with Influenza virus assessed as beta2 microglobulin in urine at 600 mg, iv; assay type: organism-based; procedure, shortened: as §2
[29] = system: Homo sapiens; experiment: Toxicity in human patient infected with Influenza virus assessed as decrease in white blood cell count at 600 mg, iv; assay type: organism-based; procedure, shortened: as §2
[30] = system: Homo sapiens; experiment: Toxicity in human patient infected with Influenza virus assessed as increase in blood bilirubin at 600 mg, iv; assay type: organism-based; procedure, shortened: as §2
[31] = system: Homo sapiens; experiment: Toxicity in human patient infected with Influenza virus assessed as increase in alanine aminotransferase at 600 mg, iv; assay type: organism-based; procedure, shortened: as §2
[32] = system: Homo sapiens; experiment: Toxicity in human patient infected with Influenza virus assessed as increase in aspartate aminotransferase at 600 mg, iv; assay type: organism-based; procedure, shortened: as §2
[33] = system: Homo sapiens; experiment: Toxicity in human patient infected with Influenza virus assessed as increase in alpha1 microglobulin at 600 mg, iv; assay type: organism-based; procedure, shortened: as §2
[34] = system: Homo sapiens; experiment: Toxicity in human patient infected with Influenza virus assessed as nausea at 600 mg, iv; assay type: organism-based; procedure, shortened: as §5
[35] = system: Homo sapiens; experiment: Toxicity in human patient infected with Influenza virus assessed as increase in blood lactate dehydrogenase at 600 mg, iv; assay type: organism-based; procedure, shortened: as §2

## CCC(CC)[C@H](NC(C)=O)[C@@H]1[C@H](O)[C@@H](C(=O)O)C[C@H]1NC(=N)N [PERAMIVIR ANHYDROUS]
[1]
  Cp: 10.7 ng/mL
[2]
  Activity: Toxic
[3]
  Activity: Toxic
[4]
  Activity: Toxic
[5]
  Activity: Toxic
[6]
  Activity: Toxic
[7]
  Activity: Toxic
[8]
  Activity: Toxic
[9]
  Activity: Toxic
[10]
  Activity: Toxic
[11]
  Activity: Toxic
[12]
  Activity: Toxic
[13]
  Activity: Toxic
[14]
  Activity: Toxic
[15]
  Activity: Toxic
[16]
  Activity: Toxic
[17]
  Activity: Toxic
[18]
  Activity: Toxic
[19]
  Activity: Toxic
[20]
  Activity: Toxic
[21]
  Activity: Toxic
[22]
  Activity: Toxic
[23]
  Activity: Toxic
[24]
  Activity: Toxic
[25]
  Activity: Toxic
[26]
  Activity: Toxic
[27]
  Activity: Toxic
[28]
  Activity: Toxic
[29]
  Activity: Toxic
[30]
  Activity: Toxic
[31]
  Activity: Toxic
[32]
  Activity: Toxic
[33]
  Activity: Toxic
[34]
  Activity: Toxic
[35]
  Activity: Toxic
